Assay results reported in ChEMBL document CHEMBL3217651, “A furoxan-amodiaquine hybrid as a potential therapeutic for three parasitic diseases()” (Medchemcomm, 2012).
Calls of active or inactive are those of the source. The calls are words filed in the database; no cut-off is given here.

Experiments:
Plasmodium falciparum [1] = assay: Antimalarial activity against chloroquine-sensitive Plasmodium falciparum 3D7 infected in human erythrocytes after 72 hrs by SYBR Green I staining; settings: 3D7, 72 h
Plasmodium falciparum [2] = assay: Antimalarial activity against chloroquine-sensitive Plasmodium falciparum 3D7 infected in human erythrocytes after 96 hrs by luciferase based delayed death assay; assay type: functional, organism-based; settings: 3D7, 96 h
Summary of the method: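 Delayed-death format of the 3D7 erythrocyte proliferation assay: parasites incubated 96 hours with compound so that activity against progeny is detected, with luciferase as the viability reporter; IC50 taken from this read-out.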

Plasmodium falciparum [3] = assay: Ratio of IC50 for chloroquine-sensitive Plasmodium falciparum 3D7 by luciferase based delayed death assay to IC50 for chloroquine-sensitive Plasmodium falciparum 3D7 by SYBR Green I staining; assay type: functional
Summary of the method: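 P. falciparum 3D7 in human erythrocytes (0.3% parasitemia, 2.5% hematocrit final), seven fivefold dilutions from 5.7 or 29 μM. Standard format: 72 h at 37 °C, 5% CO2, then saponin/Triton lysis with SYBR Green I overnight in the dark, fluorescence 485/535 nm. Delayed-death format: 96 h, luciferase viability read-out. The line is the ratio of the delayed-death IC50 to the SYBR IC50.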

Schistosoma mansoni [4] = assay: Antischistosomiasis activity against Schistosoma mansoni at 5 nM to 50 uM by thioredoxin glutathione reductase biochemical assay; assay type: functional
Summary of the method: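 S. mansoni TGR (20 nM) preincubated 10 min at room temperature with 100 μM NADPH and compound (50 μM to 5 nM, eight levels) in 0.1 M potassium phosphate pH 7.4, 10 mM EDTA. Then 3 mM DTNB was added and A412 followed over the first 3 min. Residual activity was expressed relative to DMSO controls, in triplicate, and IC50 derived.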

Schistosoma mansoni [5] = assay: Antischistosomiasis activity against Schistosoma mansoni assessed as worm mobility and survival at 10 uM by stereomicroscopic analysis; assay type: functional, organism-based
Summary of the method: (§1)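 Adult worms perfused with RPMI 1640 from female Swiss-Webster mice 7 weeks after cercarial infection. They were washed and held at 15–20 per well in cRPMI (25 mM HEPES, penicillin/streptomycin, 10% FBS) overnight at 37 °C, 5% CO2. Compound from 10 mM DMSO stock was tested at 50, 10, 5 and 1 μM against DMSO-only wells. Media plus compound were renewed every 48 h; motility and survival scored by stereomicroscope, 10 s per worm.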

Ancylostoma ceylanicum [6] = assay: Nematicidal activity against Ancylostoma ceylanicum assessed as live/dead worms at 100 uM up to 120 hrs by adult worm killing assay; assay type: functional, organism-based
Summary of the method: (§2)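 Adult A. ceylanicum taken from small intestine of infected Syrian hamsters, cultured in RPMI 1640 with 50% FCS, penicillin/streptomycin, Fungizone. Ten worms per well, 2 wells per treatment, with 100 μM compound; DMSO and 100 μM albendazole controls. Wells scored by light microscopy every 24 h for percent live/dead, death meaning complete loss of motility, across 120 h.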

Schistosoma mansoni [7] = assay: Antischistosomiasis activity against Schistosoma mansoni assessed as worm mobility and survival at 50 uM after 24 hrs by stereomicroscopic analysis; assay type: functional, organism-based
Summary of the method: as §1

Ancylostoma ceylanicum [8] = assay: Nematicidal activity against Ancylostoma ceylanicum assessed as live/dead worms at 100 uM after 72 hrs by adult worm killing assay; assay type: functional, organism-based
Summary of the method: as §2

Q: With `CCN(CC)Cc1cc(Nc2ccnc3cc(Cl)ccc23)ccc1O` as the compound, how does the IC50 (Plasmodium falciparum [1]) read?
A: 15 nM

Q: What about the IC50 (Plasmodium falciparum [2]) of the same compound?
A: > 10000 nM

Q: Which IC50 (Plasmodium falciparum [1]) does the source give for `CC(C)(C)N(Cc1cc(Nc2ccnc3cc(Cl)ccc23)cc(-c2no[n+]([O-])c2C#N)c1)N=O` here?
A: 113 nM

Q: And the IC50 (Plasmodium falciparum [2])?
A: > 15000 nM

Q: What does the source list for `CC(C)(C)N(Cc1cc(Nc2ccnc3cc(Cl)ccc23)cc(-c2no[n+]([O-])c2/C=N/O)c1)N=O`?
A: Ratio IC50 (Plasmodium falciparum [3]): 50; IC50 (Plasmodium falciparum [1]): 24 nM; IC50 (Plasmodium falciparum [2]): 1070 nM

Q: `CC(C)(C)NCc1cc(Br)cc(Nc2ccnc3cc(Cl)ccc23)c1` was tested. Which IC50 (Plasmodium falciparum [1]) did it give?
A: 7 nM

Q: And the IC50 (Plasmodium falciparum [2])?
A: 65 nM

Q: `C[C@@H]1CC[C@H]2[C@@H](C)C(=O)O[C@@H]3O[C@@]4(C)CC[C@@H]1[C@]32OO4` [ARTEMISININ] was tested. Which IC50 (Plasmodium falciparum [1]) did it give?
A: 11 nM

Q: What about the IC50 (Plasmodium falciparum [2]) of the same compound?
A: 12 nM

Q: With `N#Cc1c(-c2ccccc2)no[n+]1[O-]` [FUROXAN] as the compound, how does the Activity (Schistosoma mansoni [4]) read?
A: Active

Q: What about the Activity (Schistosoma mansoni [5]) of the same compound?
A: Active

Q: `CC(C)(C)NCc1cc(Nc2ccnc3cc(Cl)ccc23)cc(-c2no[n+]([O-])c2C#N)c1` was tested. Which Activity (Schistosoma mansoni [4]) did it give?
A: Active

Q: And the IC50 (Plasmodium falciparum [1])?
A: 40 nM

Q: And the Activity (Ancylostoma ceylanicum [6])?
A: Active

Q: What about the IC50 (Plasmodium falciparum [2]) of the same compound?
A: 630 nM

Q: And the Activity (Schistosoma mansoni [5])?
A: inactive

Q: And the Activity (Schistosoma mansoni [7])?
A: Active

Q: What about the Activity (Ancylostoma ceylanicum [8]) of the same compound?
A: Active
